Results collected from several papers.
Protocols differ between the studies behind these lines.
Target: cAMP-dependent protein kinase catalytic subunit alpha (PRKACA, Homo sapiens, UniProt P17612)

CCCS(=O)(=O)Nc1ccc(F)c(C(=O)c2c[nH]c3ncc(-c4ccc(Cl)cc4)cc23)c1F — inhibition (enzyme activity, inhibitor; 1 µM): < 10%
Cn1c2c(c3ccc(Cl)c(Cl)c31)C(C#N)C1(CCNCC1)NC2=O (racemic) — ΔTm (thermal stability, DSF; 10 µM): 3.3 °C
CN(c1nccc(-c2cnn3ncccc23)n1)C1CC1 — remaining signal (cell-free assay; 1 µM): 100%
CC1=C(C#N)[C@@H](c2ccc3[nH]nc(C)c3c2)C(C#N)=C(c2ccc(Cl)cc2)N1 — remaining binding (cell-free assay, competition with immobilised ligand; 1 µM): 96.7%
CCN(CC)c1ccc(C2=NNC(=O)CC2C)cc1[N+](=O)[O-] (stereo not drawn) — remaining activity (enzyme activity, inhibitor; 10 µM): 100%
CN1CC(Oc2cnc(C#N)cc2-c2ccn3nc(NC(=O)C4CC4)cc3c2)C1 — inhibition (enzyme activity, inhibitor; 1 µM): 7%
Nc1nc(NC2CCCCC2)sc1C(=O)c1ccccc1 — remaining activity (enzyme activity, inhibitor; 10 µM): 97%
Cn1c2c(Cl)c(Cl)ccc2c2cc(N)[nH]c(=O)c21 — ΔTm (thermal stability, DSF; 10 µM): 0.1 °C
O=C(CSc1nc2nccnc2c(=O)n1CCc1ccccc1)Nc1nccs1 — inhibition (enzyme activity, inhibitor; 10 µM): 6%
Cn1cnc(Br)c1C1=CN(c2ncnc3[nH]cnc23)CCS1 — inhibition (enzyme activity, inhibitor, radiometric; 2 µM): 90.2%
CCOC(=O)c1cc2cc(-c3cc(C(=O)NCc4ccc(C(=O)O)cc4)nn3C)ccc2[nH]1 — remaining binding (cell-free assay, competition with immobilised ligand; 0.1 µM): 85%
O=C(Nc1cnn(-c2csc(C(=O)NC3COC3)c2)c1)Nc1ccccc1Cl — remaining activity (enzyme activity, inhibitor; 5 µM): 99.8%
Cn1c2c(Cl)c(Cl)ccc2c2cn[nH]c(=O)c21 — ΔTm (thermal stability, DSF; 10 µM): 0.6 °C
FC(F)c1nc2ccccc2n1-c1nc(N2CCOCC2)nc(N2CCOCC2)n1 — remaining activity (enzyme activity, inhibitor; 10 µM): 76%
Cc1ccc(C(=O)Nc2ccc(CN3CCN(C)CC3)c(C(F)(F)F)c2)cc1C#Cc1cnc2cccnn12 — remaining activity (enzyme activity, inhibitor; 23.5 nM): 53%
Cn1c(=O)n(-c2ccc(C(C)(C)C#N)cc2)c2c3cc(-c4cnc5ccccc5c4)ccc3ncc21 — remaining activity (enzyme activity, inhibitor; 10 µM): 82%
FC(F)(F)Oc1cccc(-c2cnc3ccc(-c4ccncc4)nn23)c1 — activity vs control (enzyme activity, inhibitor, radiometric; 5 µM): 106%
COc1cc(/C=C/C(=O)CC(=O)/C=C/c2ccc(O)c(OC)c2)ccc1O — activity vs control (enzyme activity, inhibitor; 1 µM): 94%
CCN(CC)CCNC(=O)c1c(C)[nH]c(/C=C2\C(=O)Nc3ccc(F)cc32)c1C — inhibition (enzyme activity, inhibitor; 0.3 µM): 11%
Cc1ccc(-n2nc(C(C)(C)C)cc2NC(=O)Nc2ccc(OCCN3CCOCC3)c3ccccc23)cc1 — inhibition (enzyme activity, inhibitor; 10 µM): 6%
CSc1nc(C)c(-c2ccnc(Nc3ccc(N4CCOCC4)cc3)c2)[nH]1 — inhibition (enzyme activity, inhibitor; 10 µM): 5%
O=C(NS(=O)(=O)c1ccc(NCC2CCOCC2)c([N+](=O)[O-])c1)c1ccc(N2CCN(Cc3ccc(C(F)(F)F)cc3-c3ccc(Cl)cc3)CC2)cc1Oc1cnc2[nH]ccc2c1 — remaining binding (cell-free assay, competition with immobilised ligand; 1 µM): 76%
COc1cc(Nc2cnc(C#N)c(O[C@H](C)CN(C)C)n2)ncc1-c1cnn(C)c1 — remaining activity (enzyme activity, inhibitor, radiometric; 10 µM): 78%
CN(C)CC#Cc1ccc(OCCCc2sc(N3CCc4cccc(C(=O)Nc5nc6ccccc6s5)c4C3)nc2C(=O)O)c(F)c1 — remaining binding (cell-free assay, competition with immobilised ligand; 1 µM): 89%
CCN1CCC2(CC1)NC(=O)c1c(c3ccc(Cl)c(Cl)c3n1C)C2C#N (racemic) — ΔTm (thermal stability, DSF; 10 µM): 1.9 °C
COc1cc2ncnc(Nc3ccc(Oc4ccccc4)cc3C)c2cc1OC — inhibition (enzyme activity, inhibitor; 1 µM): 3%
Cc1cnn2ncc(-c3ccnc(N(C)C)n3)c2c1 — remaining signal (cell-free assay; 1 µM): 100%
Cc1ccc(Nc2nccc(N(C)c3ccc4c(C)n(C)nc4c3)n2)cc1S(N)(=O)=O — inhibition (enzyme activity, inhibitor; 0.3 µM): 6%
C[C@@H](N)[C@H]1CC[C@H](C(=O)Nc2ccncc2)CC1 — remaining signal (cell-free assay, inhibitor; 0.5 µM): 97.8%
CC(=O)C1=C(C)N(c2cccc(C(F)(F)F)c2)C(=O)N[C@@H]1c1ccc(C#N)nc1 — remaining binding (cell-free assay, competition with immobilised ligand; 1 µM): 92.3%
CC1(C)NC(=O)c2[nH]c3c(Cl)c(Cl)ccc3c2C1C#N (stereo not drawn) — ΔTm (thermal stability, DSF; 10 µM): 1 °C
CC(C)(C)C(=O)c1sc(NC2CCCCC2)nc1N — remaining activity (enzyme activity, inhibitor; 10 µM): 106%
CNCc1ccccc1-c1csc([C@@H](C)Nc2nc(C)nc3cc(OC)c(OC)cc23)c1 — remaining binding (cell-free assay, competition with immobilised ligand; 1 µM): 100%
CN(C)C1CCN(CC#Cc2nn(C3CCCC3)c3nc(NCc4ccccc4)ncc23)C1 (stereo not drawn) — inhibition (enzyme activity, inhibitor, FRET; 0.1 µM): 3%
CC(C)c1ccc(NC(=O)c2cccs2)c(-c2nc3ccccc3[nH]c2=O)c1 — activity vs control (enzyme activity, inhibitor; 1 µM): 108%
C=CC(=O)Nc1cc(Nc2nccc(Nc3cc(Cl)c(F)cc3C(C)(C)O)n2)c(OC)cc1N1CC[C@@H](N(C)C)C1 — inhibition (enzyme activity, inhibitor; 1 µM): 7%
CC(C)(C)c1nc2c(s1)c1nc(N)ncc1c1ccc(NS(=O)(=O)c3c(F)cccc3F)c(F)c12 — remaining activity (enzyme activity, inhibitor, radiometric; 1 µM): 104%
CN(C)c1ncnc(-c2ccc3nc(Nc4cc(CN5CCN(C(=O)CC(F)(F)F)CC5)ccn4)[nH]c3c2)c1Cl — remaining binding (cell-free assay, competition with immobilised ligand; 1 µM): 100%
O=C1Nc2ccc(Cl)cc2C1=Cc1cc(Cl)c(O)c(Cl)c1 — remaining signal (cell-free assay; 0.5 µM): 101%
CC1=C(C#N)C(c2ccc3c(c2)c(NC(=O)c2ccccc2C)nn3C)C(C#N)=C(C)N1 — remaining binding (cell-free assay, competition with immobilised ligand; 1 µM): 77%
O=C1NC(=O)c2cc(Nc3ccc(F)cc3)c(Nc3ccc(F)cc3)cc21 — remaining signal (cell-free assay, inhibitor; 0.5 µM): 94.5%
Nc1ncnc2occ(-c3ccc(NC(=O)Nc4cc(C(F)(F)F)ccc4F)cc3)c12 — remaining activity (enzyme activity, inhibitor; 20 µM): 12%
